According to paper PMC2996727 (Biochemistry, 2009):

Biological target: T1, YfcG (Escherichia coli, UniProt P77526)
T1 sequence (P77526 1-215): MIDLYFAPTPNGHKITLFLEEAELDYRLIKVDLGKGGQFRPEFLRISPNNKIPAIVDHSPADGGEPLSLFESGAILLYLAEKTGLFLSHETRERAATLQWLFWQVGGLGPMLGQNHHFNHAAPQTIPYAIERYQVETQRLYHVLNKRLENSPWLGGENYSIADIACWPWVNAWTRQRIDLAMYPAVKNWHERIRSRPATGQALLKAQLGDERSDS
Test: intrinsic fluorescence titration
Format: binding
How it was run: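 Purified enzyme titrated with thiol and disulfide ligands at 25 °C, monitoring the protein's intrinsic fluorescence; dissociation constants derived from the titration.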

Kd: 23 ± 5 µM
Compound: N[C@@H](CCC(=O)N[C@@H](CS(=O)(=O)O)C(=O)NCC(=O)O)C(=O)O [GSO3^−]
